Laboratory results as given in PMC3434103 (The Journal of General Physiology, 2012).
pKd: −log10 of the molar value. Entries after “also recorded” stand apart in the source; their conditions may differ. Values belong to the compound of their own block, whether it stands above or below them. Ends that are not written are not given here.

Tests used:
[1] = biological target: recombinant WT mouse RyR2 (Mus musculus, UniProt E9Q401); test: TAA block of EMD 41000-activated WT RyR2, single channel in planar bilayer; type: biochemical
[2] = tested on: KcsA; conditions: cytosolic cavity of KcsA; ref Faraldo-Gómez et al., 2007; cited from earlier work
[3] = tested on: K^+ channels; conditions: quoted range, ref Faraldo-Gómez et al., 2007; cited from earlier work
[4] = tested on: WT mouse RyR2; test: TAA block of ryanodine-modified WT RyR2, single channel; type: biochemical; conditions: 60 mV; for rate of dissociation (koff), difference TBA vs TPeA: 200 µM TBA or 100 µM TPeA, 1 µM ryanodine-modified; for level of block: ryanodine-modified WT, 100 µM TPeA (200 µM TBA)
How it was run: (§1)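 Ryanodine-modified single channels were used: purified HEK293-expressed mouse RyR2 (WT or mutant) in PE bilayers, symmetrical KCl/HEPES pH 7.2, room temperature. TAA was added to […], with the holding potential at 60 mV. Data were filtered at 5 kHz and sampled at 20 kHz. Open and blocked lifetimes came from 50% threshold analysis of ≥2 min records, and blocking parameters were derived from them. Mean ± SEM, unpaired t tests.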

[5] = biological target: T1, L4865A RyR2 (Mus musculus, UniProt E9Q401, L4864A); test: TPeA block of ryanodine-modified L4865A RyR2; type: biochemical; conditions: 100 µM TPeA, 60 mV
How it was run: as §1

[6] = biological target: T2, I4861A RyR2 (Mus musculus, UniProt E9Q401, I4860A/I4861A); test: TPeA block of ryanodine-modified I4861A RyR2; type: biochemical; conditions: 100 µM TPeA, 60 mV
How it was run: as §1

[7] = biological target: T2, I4861A RyR2; test: TPeA block of EMD 41000-activated I4861A RyR2; type: biochemical; conditions: 60 mV
[8] = biological target: T1, L4865A RyR2; test: TPeA block of EMD 41000-activated L4865A RyR2; type: biochemical; conditions: 60 mV
[9] = biological target: T3, I4862A RyR2 (Mus musculus, UniProt E9Q401, I4861A); test: TPeA block of ryanodine-modified I4862A RyR2; type: biochemical; conditions: 100 µM TPeA, 60 mV
How it was run: as §1

[10] = biological target: T4, I4867A RyR2 (Mus musculus, UniProt E9Q401, I4866A); test: TPeA block of ryanodine-modified I4867A RyR2; type: biochemical; conditions: 100 µM TPeA, 60 mV
How it was run: as §1

[11] = biological target: T3, I4862A RyR2; test: TPeA block of EMD 41000-activated I4862A RyR2; type: biochemical; conditions: 60 mV
[12] = biological target: T5, F4870A RyR2 (Mus musculus, UniProt E9Q401, F4869A); test: TPeA block of ryanodine-modified F4870A RyR2; type: biochemical; conditions: 100 µM TPeA, 60 mV
How it was run: as §1

[13] = tested on: RyR2; test: ShBP block of RyR2 in symmetrical 610 mM KCl; type: biochemical; conditions: for block at high K+ activity: preliminary, symmetrical 610 mM KCl plus up to 100 µM EMD 41000
[14] = biological target: WT recombinant ryanodine-modified RyR2 channels (Mus musculus, UniProt E9Q401); test: biochemical
[15] = biological target: T1, L4865A RyR2; test: Ryanodine modification of L4865A RyR2; type: biochemical
How it was run: (§2)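 Mouse RyR2 (WT or TM10 alanine mutants) was expressed in HEK293 cells by Ca²⁺ phosphate transfection for 48 h, solubilized in CHAPS/phosphatidylcholine and purified on a 0–40% sucrose gradient. Single channels were incorporated into PE bilayers with the cytosolic side cis, in symmetrical KCl with 20 mM HEPES pH 7.2, at 22 ± 2°C. After 1 µM ryanodine, amplitudes were read at 60 mV. Mean ± SEM, n = 4–7, unpaired t test.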

[16] = biological target: T3, I4862A RyR2; test: Ryanodine modification of I4862A RyR2; type: biochemical
How it was run: as §2

[17] = biological target: T4, I4867A RyR2; test: Ryanodine modification of I4867A RyR2; type: biochemical
How it was run: as §2

[18] = biological target: T5, F4870A RyR2; test: Ryanodine modification of F4870A RyR2; type: biochemical
How it was run: as §2

[19] = biological target: T2, I4861A RyR2; test: Ryanodine modification of I4861A RyR2; type: biochemical
How it was run: as §2

[20] = 1 µM ryanodine, 60 mV, lower than WT

T4 sequence (E9Q401 whole entry I4866A): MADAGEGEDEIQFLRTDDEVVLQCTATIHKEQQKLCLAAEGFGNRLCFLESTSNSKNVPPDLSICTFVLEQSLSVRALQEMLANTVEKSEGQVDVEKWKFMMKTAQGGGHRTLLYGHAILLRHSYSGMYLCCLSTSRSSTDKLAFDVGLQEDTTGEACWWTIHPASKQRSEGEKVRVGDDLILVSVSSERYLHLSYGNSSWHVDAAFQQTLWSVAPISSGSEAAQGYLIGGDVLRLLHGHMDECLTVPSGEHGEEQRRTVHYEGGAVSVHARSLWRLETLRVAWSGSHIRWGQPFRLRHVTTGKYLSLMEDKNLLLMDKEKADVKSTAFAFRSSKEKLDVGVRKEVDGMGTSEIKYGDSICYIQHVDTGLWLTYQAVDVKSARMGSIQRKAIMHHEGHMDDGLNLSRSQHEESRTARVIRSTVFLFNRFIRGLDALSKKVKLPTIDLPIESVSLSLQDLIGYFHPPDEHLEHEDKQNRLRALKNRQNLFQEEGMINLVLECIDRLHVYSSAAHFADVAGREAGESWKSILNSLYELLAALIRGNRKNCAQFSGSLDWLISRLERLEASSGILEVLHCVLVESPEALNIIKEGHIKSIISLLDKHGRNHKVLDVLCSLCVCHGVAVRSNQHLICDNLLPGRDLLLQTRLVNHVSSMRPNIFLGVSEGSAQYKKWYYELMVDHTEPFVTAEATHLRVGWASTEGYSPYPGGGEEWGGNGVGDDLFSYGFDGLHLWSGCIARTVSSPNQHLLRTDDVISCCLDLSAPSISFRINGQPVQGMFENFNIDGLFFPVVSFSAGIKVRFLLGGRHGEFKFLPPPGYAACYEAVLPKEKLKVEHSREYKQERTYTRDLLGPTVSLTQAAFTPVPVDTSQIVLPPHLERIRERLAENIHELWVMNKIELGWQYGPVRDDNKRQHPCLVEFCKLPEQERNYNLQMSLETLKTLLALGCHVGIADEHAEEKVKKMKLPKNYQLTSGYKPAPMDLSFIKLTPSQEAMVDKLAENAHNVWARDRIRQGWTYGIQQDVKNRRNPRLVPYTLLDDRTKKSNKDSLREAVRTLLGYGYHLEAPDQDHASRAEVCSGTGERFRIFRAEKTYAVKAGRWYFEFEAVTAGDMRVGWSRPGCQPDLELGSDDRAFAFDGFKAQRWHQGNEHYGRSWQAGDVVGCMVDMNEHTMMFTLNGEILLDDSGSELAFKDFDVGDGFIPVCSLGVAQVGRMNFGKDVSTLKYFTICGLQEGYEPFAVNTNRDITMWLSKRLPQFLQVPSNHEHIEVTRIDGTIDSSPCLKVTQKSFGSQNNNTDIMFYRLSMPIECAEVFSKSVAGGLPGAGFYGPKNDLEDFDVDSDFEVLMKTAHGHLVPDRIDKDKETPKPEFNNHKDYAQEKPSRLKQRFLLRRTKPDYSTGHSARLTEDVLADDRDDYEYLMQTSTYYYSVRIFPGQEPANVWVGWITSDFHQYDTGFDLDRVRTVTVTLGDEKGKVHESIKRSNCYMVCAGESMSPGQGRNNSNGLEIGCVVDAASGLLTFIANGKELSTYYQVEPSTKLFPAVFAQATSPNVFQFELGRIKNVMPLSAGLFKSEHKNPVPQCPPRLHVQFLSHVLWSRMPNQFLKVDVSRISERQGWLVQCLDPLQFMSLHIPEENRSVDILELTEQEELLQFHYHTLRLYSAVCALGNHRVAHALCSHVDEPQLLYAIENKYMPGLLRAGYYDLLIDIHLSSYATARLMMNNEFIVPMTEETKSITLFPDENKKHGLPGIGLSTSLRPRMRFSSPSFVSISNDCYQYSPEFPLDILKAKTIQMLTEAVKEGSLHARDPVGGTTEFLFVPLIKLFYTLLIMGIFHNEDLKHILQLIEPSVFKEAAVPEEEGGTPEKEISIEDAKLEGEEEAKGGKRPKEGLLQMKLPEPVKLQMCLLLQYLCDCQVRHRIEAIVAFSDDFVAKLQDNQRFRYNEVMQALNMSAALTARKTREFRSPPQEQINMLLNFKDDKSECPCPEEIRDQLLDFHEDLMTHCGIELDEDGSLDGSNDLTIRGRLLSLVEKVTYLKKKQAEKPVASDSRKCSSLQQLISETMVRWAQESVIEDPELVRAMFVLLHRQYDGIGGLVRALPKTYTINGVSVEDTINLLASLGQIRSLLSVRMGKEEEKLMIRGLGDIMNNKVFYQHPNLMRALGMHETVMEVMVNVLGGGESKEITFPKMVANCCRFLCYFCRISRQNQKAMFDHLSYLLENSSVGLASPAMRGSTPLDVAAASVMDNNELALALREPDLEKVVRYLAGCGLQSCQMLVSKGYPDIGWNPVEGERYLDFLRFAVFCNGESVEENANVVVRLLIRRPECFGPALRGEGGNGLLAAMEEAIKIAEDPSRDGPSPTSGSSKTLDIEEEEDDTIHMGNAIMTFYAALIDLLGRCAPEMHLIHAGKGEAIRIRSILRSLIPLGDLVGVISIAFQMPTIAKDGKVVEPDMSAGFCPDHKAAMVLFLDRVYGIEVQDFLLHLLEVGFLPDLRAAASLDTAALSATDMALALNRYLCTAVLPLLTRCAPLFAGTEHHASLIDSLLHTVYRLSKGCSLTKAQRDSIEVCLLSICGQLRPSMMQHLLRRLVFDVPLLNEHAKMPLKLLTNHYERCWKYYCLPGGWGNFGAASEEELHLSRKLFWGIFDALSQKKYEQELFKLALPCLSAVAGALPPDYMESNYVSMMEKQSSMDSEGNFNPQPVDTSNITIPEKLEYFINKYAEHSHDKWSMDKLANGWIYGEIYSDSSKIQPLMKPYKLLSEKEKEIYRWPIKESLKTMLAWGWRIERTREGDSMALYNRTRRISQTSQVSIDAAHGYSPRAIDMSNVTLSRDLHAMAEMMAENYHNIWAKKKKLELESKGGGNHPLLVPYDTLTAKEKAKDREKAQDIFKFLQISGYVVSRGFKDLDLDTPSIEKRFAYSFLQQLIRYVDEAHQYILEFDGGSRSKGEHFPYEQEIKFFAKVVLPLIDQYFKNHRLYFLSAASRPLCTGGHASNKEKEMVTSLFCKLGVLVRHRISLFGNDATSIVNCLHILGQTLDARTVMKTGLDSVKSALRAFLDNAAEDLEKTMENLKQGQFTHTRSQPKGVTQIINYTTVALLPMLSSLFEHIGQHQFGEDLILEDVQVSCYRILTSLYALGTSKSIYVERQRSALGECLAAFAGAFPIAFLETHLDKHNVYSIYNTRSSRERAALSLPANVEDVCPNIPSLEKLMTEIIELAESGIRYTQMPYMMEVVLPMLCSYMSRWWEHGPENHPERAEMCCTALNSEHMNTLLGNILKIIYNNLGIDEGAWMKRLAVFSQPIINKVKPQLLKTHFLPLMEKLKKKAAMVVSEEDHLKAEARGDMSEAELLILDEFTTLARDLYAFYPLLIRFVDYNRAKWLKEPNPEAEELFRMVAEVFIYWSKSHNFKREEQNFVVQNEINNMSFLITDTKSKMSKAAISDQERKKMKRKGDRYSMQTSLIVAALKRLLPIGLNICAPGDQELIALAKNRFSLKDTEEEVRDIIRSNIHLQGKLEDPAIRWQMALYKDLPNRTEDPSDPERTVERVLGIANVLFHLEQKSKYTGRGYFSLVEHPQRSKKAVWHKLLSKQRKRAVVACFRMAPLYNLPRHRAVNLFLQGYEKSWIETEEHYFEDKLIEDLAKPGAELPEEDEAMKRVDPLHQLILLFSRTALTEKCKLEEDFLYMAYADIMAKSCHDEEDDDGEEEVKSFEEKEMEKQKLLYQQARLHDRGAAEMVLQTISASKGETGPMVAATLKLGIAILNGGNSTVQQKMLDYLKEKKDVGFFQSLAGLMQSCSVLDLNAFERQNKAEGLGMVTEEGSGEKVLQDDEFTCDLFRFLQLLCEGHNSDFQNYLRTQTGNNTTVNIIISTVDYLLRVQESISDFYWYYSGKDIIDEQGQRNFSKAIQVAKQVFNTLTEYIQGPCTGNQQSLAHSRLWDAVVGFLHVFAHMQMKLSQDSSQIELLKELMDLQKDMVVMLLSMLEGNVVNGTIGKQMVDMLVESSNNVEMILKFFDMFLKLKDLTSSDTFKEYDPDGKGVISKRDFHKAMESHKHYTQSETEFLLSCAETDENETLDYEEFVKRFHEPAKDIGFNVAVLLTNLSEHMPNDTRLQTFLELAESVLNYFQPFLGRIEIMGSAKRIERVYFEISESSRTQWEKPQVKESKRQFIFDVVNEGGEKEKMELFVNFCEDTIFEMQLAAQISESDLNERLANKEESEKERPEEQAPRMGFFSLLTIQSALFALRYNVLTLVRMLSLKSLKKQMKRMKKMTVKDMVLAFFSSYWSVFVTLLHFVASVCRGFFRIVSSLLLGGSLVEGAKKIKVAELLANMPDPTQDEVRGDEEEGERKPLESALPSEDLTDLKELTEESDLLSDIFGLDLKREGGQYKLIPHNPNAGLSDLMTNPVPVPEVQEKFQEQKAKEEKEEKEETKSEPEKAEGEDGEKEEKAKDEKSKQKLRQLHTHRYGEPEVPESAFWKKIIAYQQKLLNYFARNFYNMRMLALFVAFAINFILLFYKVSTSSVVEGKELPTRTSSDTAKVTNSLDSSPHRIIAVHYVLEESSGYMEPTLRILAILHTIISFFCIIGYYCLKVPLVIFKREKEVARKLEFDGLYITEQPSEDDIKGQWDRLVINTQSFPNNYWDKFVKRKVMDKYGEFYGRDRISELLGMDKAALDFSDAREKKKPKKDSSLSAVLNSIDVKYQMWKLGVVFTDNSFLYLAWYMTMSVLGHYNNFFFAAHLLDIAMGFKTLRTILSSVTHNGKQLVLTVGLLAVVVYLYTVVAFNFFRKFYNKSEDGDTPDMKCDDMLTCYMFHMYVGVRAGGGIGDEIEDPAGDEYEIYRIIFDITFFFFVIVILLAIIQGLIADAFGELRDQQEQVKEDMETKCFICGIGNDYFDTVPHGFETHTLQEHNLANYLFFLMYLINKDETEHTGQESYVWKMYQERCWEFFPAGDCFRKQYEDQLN
T2 sequence (E9Q401 whole entry I4860A/I4861A): as the sequence (E9Q401 whole entry I4866A) above, with I4860A, I4861A, A4866I counted along it
T5 sequence (E9Q401 whole entry F4869A): as the sequence (E9Q401 whole entry I4866A) above, with A4866I, F4869A counted along it
Chain of recombinant WT mouse RyR2 (E9Q401 whole entry): as the sequence (E9Q401 whole entry I4866A) above, with A4866I counted along it
T1 sequence (E9Q401 whole entry L4864A): as the sequence (E9Q401 whole entry I4866A) above, with L4864A, A4866I counted along it
T3 sequence (E9Q401 whole entry I4861A): as the sequence (E9Q401 whole entry I4866A) above, with I4861A, A4866I counted along it

Compound: CCCC[N+](CCCC)(CCCC)CCCC [TBA, tetrabutylammonium]
- pKd [1]: 3.75
- koff [1]: 412 s⁻¹
- pore occlusion [2]: fully occludes the pore of the channel
- koff [3]: 10 to 200 s⁻¹
- rate of dissociation (koff), difference TBA vs TPeA [4]: very marked difference in the rates of dissociation of TBA and TPeA is retained
- level of block [4]: completely occlude the RyR2 pore

- pKd [1]: 5.59
- fold increase in affinity between TBA and THexA ([1]; EMD 41000-activated, 610 mM K+, 60 mV, THexA relative to TBA): 69.5 -fold
- fold decrease in koff between TPeA and THexA ([1]; EMD 41000-activated, 610 mM K+, 60 mV, THexA relative to TPeA): 1.7 -fold
Compound: CCCCCC[N+](CCCCCC)(CCCCCC)CCCCCC [THexA, tetrahexylammonium]

- koff vs WT [5]: significant increase in koff
- kon vs WT [5]: unaffected
- affinity (Kd) vs WT ([5]; in words): significant reduction in TPeA affinity
- koff vs WT [6]: significant increase in koff
- kon vs WT [6]: reduced significantly
- affinity (Kd) vs WT ([6]; in words): significant reduction in TPeA affinity
- probability of block (1 − Po) vs WT ([7]; 100 µM TPeA): reduced significantly
- rate of association (kon) vs WT ([7]; 100 µM TPeA): unaffected
- affinity (Kd) vs WT ([7]; 100 µM TPeA, in words): significant decreases in TPeA affinity
- fold decrease in koff between TBA and TPeA ([1]; EMD 41000-activated, 610 mM K+, 60 mV, TPeA relative to TBA): 22 -fold
- rate of association (kon) vs WT ([8]; 100 µM TPeA): unaffected
- koff vs WT [9]: significant increase in koff
- kon vs WT [9]: unaffected
- affinity (Kd) vs WT ([9]; in words): significant reduction in TPeA affinity
- koff vs WT [10]: significant increase in koff
- kon vs WT [10]: reduced significantly
- affinity (Kd) vs WT ([10]; in words): significant reduction in TPeA affinity
- probability of block (1 − Po) vs WT ([11]; 100 µM TPeA): reduced significantly
- rate of association (kon) vs WT ([11]; 100 µM TPeA): unaffected
- affinity (Kd) vs WT ([11]; 100 µM TPeA, in words): significant decreases in TPeA affinity
- koff vs WT [12]: significant increase in koff
- kon vs WT [12]: reduced significantly
- affinity (Kd) vs WT ([12]; in words): significant reduction in TPeA affinity
Compound: CCCCC[N+](CCCCC)(CCCCC)CCCCC [TPeA, tetrapentylammonium]
- level of block [5]: to a level indistinguishable from the closed state
- magnitude / probability of block (1 − Po) vs WT [5]: lower than that seen in the WT RyR channel
- level of block [6]: to a level indistinguishable from the closed state
- magnitude / probability of block (1 − Po) vs WT [6]: lower than that seen in the WT RyR channel
- rate of dissociation (koff) vs WT ([7]; 100 µM TPeA): significantly increased rates of TPeA dissociation
- residual current vs WT ([7]; 100 µM TPeA): slightly lower than the equivalent current in the WT RyR2
- amplitude of full open state in presence of TPeA vs WT [7]: indistinguishable from that of the WT channel
- rate of dissociation (koff) vs WT ([8]; 100 µM TPeA): significantly increased rates of TPeA dissociation
- residual current vs WT ([8]; 100 µM TPeA): indistinguishable from that of the WT channel
- amplitude of full open state in presence of TPeA vs WT [8]: indistinguishable from that of the WT channel
- level of block [9]: to a level indistinguishable from the closed state
- magnitude / probability of block (1 − Po) vs WT [9]: lower than that seen in the WT RyR channel
- level of block [10]: to a level indistinguishable from the closed state
- magnitude / probability of block (1 − Po) vs WT [10]: lower than that seen in the WT RyR channel
- rate of dissociation (koff) vs WT ([11]; 100 µM TPeA): significantly increased rates of TPeA dissociation, with the most dramatic effect seen in I4862A
- residual current vs WT ([11]; 100 µM TPeA): indistinguishable from that of the WT channel
- amplitude of full open state in presence of TPeA vs WT [11]: indistinguishable from that of the WT channel
- level of block [12]: to a level indistinguishable from the closed state
- magnitude / probability of block (1 − Po) vs WT [12]: lower than that seen in the WT RyR channel
- rate of dissociation (koff), difference TBA vs TPeA [4]: very marked difference in the rates of dissociation of TBA and TPeA is retained
- level of block [4]: to a level indistinguishable from the closed state; also recorded: completely occlude the RyR2 pore

Compound: MAAVAGLYGLGEDRQHRKKQ [ShBP]
- reduction in Po ([13]; 20 µM ShBP cytosolic, ryanodine-modified, symmetrical 610 mM KCl): no significant reduction in Po
- block at high K+ activity [13]: ineffective

Compound: MAAVVGLYGLGEDRQHRKKQ [MHBPII]
- block at high K+ activity [13]: ineffective

Compound: MAQVQGLYGLGEDRQHRKKQ-NH2 [LHBP]
- pKd [14]: 4.18

Compound: MAVVAGLYGLGEDRQHRKKQ-NH2 [MHBPI]
- pKd [14]: 4.56

Compound: ryanodine
- reduction in conductance of ryanodine-modified state vs WT modified channel [15, 20]: ~10%
- Po and unitary conductance on ryanodine modification ([15]; ryanodine): characteristic increase in Po and reduction in unitary conductance
- amplitude of ryanodine-modified open state vs WT modified channel ([16]; 1 µM ryanodine, 60 mV): not significantly different from that of the WT channel
- Po and unitary conductance on ryanodine modification ([16]; ryanodine): characteristic increase in Po and reduction in unitary conductance
- reduction in conductance of ryanodine-modified state vs WT modified channel [17, 20]: ~10%
- Po and unitary conductance on ryanodine modification ([17]; ryanodine): characteristic increase in Po and reduction in unitary conductance
- reduction in conductance of ryanodine-modified state vs WT modified channel [18, 20]: ~10%
- Po and unitary conductance on ryanodine modification ([18]; ryanodine): characteristic increase in Po and reduction in unitary conductance
- amplitude of ryanodine-modified open state vs WT modified channel ([19]; 1 µM ryanodine, 60 mV): not significantly different from that of the WT channel
- Po and unitary conductance on ryanodine modification ([19]; ryanodine): characteristic increase in Po and reduction in unitary conductance
